# Compounds with a hit are over-represented: about 1.7% of the library has one in this group of screens.
# STEP inh = inhibitors of human striatal-enriched phosphatase STEP | recombinant STEP, OMFP fluorogenic substrate, fluorescence | hit rate 0.25% among 360,000 | inhibition, % at 20 µM;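 active = inhibition at 20 µM, scaled per plate between control wells, above about 37%, limit read from the data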;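 note: 0% = DMSO with enzyme and substrate and 100% = substrate only without enzyme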
# Target sequence (P54829 whole entry, looked up): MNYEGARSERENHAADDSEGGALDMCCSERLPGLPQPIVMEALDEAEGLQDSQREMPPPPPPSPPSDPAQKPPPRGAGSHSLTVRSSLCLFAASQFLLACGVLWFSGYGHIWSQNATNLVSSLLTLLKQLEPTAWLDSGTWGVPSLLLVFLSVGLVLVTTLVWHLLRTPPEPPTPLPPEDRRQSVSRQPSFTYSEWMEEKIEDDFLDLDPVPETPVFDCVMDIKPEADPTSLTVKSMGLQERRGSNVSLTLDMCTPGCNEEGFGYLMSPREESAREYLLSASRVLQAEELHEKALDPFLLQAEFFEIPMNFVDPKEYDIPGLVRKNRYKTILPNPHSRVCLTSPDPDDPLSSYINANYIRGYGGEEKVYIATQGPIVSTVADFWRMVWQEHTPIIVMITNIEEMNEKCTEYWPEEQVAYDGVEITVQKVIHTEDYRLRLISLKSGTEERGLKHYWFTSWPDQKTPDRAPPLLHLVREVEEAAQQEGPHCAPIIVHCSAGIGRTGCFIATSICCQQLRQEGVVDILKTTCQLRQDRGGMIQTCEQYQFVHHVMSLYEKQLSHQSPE
#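 Measure: Control-normalized % inhibition with plate pattern correction | Test system: STEP phosphatase, cell-free reaction | Medium: pH 6.0 Bis-Tris with DTT and Tween 20 | Technique: Fluorescence, 480/540 nm | Times: Reaction 20 min, ambient temperature | Doses: Single compound dose of 20 µM, 1% DMSO final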
# SUMO1 PPI mod = alters human SUMO1 binding to SIM partners; inhibition, % at 20 µM; SUMO1 binding to a labelled peptide, TR-FRET, 1 h; hit rate 0.33% among 360,000; AID 602429; in the data active = inhibition above about 37%
# LMPTP inh = LMPTP (human) inhibition | AID 651560 | hit rate 0.22% among 360,000 | recombinant LMPTP-A, OMFP fluorogenic substrate, fluorescence intensity | inhibition, % at 20 µM | P24666;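 active = compounds that cut the enzyme signal by at least half of the control window in the single-dose screen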;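 note: plate controls were DMSO wells with enzyme plus substrate for no effect and substrate without enzyme for full effect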
# Target sequence (P24666 whole entry, looked up): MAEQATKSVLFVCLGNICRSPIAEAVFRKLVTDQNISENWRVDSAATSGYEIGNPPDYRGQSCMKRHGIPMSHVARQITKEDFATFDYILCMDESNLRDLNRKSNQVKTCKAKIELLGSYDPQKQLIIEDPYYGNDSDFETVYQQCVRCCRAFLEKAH
#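 Test system: LMPTP-A phosphatase enzyme. Amount: LMPTP-A at 0.625 nM final in the reaction. Reagent: OMFP substrate, 400 µM final. Times: 50 min at room temperature. Signal: endpoint fluorescence intensity from OMFP dephosphorylation. Read-out basis: % inhibition. Benchmarks: no-enzyme and uninhibited controls.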
# DNMT1 block = DNMT1 (human) enzyme inhibition; inhibition (reported as % activation of signal), % at 10 µM; hit rate 0.83% among 360,000; DNMT1 molecular beacon, Hinp1I cleavage, fluorescence; in the data active = inhibition above about 50%
# Scp-1 inhibitor = Scp-1 (human) phosphatase inhibition. Recombinant Scp1, phosphopeptide, malachite green phosphate absorbance. Q9GZU7. inhibition, % at 20 µM. hit rate 0.88% among 340,000;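 active = inhibition above about 50% at 20 µM, limit read from the data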;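 note: plate controls were DMSO wells with enzyme for no effect and wells lacking enzyme for full effect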
#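 Material: truncated SCP-1 phosphatase (76-261aa) / Buffer or medium: 50 mM Tris acetate pH 5.5, 0.005% Tween-20, 10 mM MgCl2 / Compound dosing: one concentration, 20 µM, with 1.0% DMSO / Incubation: 45 min room-temperature reaction, 5 min colour, 30 min stabiliser / Detection: colorimetric free-phosphate detection, absorbance 630 nm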
# Scp1 confirm = Scp-1 (human) inhibition, single-dose confirmed | recombinant SCP-1 catalytic domain, phosphate release, malachite green absorbance | hit rate 61% among 2,500 | inhibition, % at 20 µM | shares compounds with Scp-1 inhibitor;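 note: plate controls were DMSO with enzyme for no effect and buffer wells lacking enzyme for full effect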
# Scp-1 MG ctr = counter-screen for Scp-1 inhibitors: colorimetric interference; shares compounds with Scp-1 inhibitor; Colorimetric interference counterscreen, malachite green absorbance 630 nm; apparent inhibition (interference), % at 20 µM; 2,500 tested, under 10 active;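 note: compounds added after enzyme reaction finished so only phosphate colour detection is probed; plate controls were DMSO wells with completed Scp-1 reaction for no effect and substrate wells lacking enzyme for full effect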
# Scp1 DSF = Scp-1 (human) binding by thermal shift. shares compounds with Scp-1 inhibitor. Recombinant SCP1, Sypro Orange thermal shift Tm. thermal shift relative to vanadate control, % at 40 µM. hit rate 25% among 1,500. AID 540329;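 active = substances whose mean melting-temperature shift, as a percentage of the reference inhibitor's shift, reaches about 5.3%, limit read from the data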;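 note: 0% = Tm of DMSO wells and 100% = Tm with sodium orthovanadate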
# DNMT1 interf DR = beacon fluorescence artifact, dose response counter-screen; 200 tested, under 10 active; molecular beacon fluorescence, spectral interference counter-screen; shares compounds with DNMT1 block; IC50, µM; call rule not given here
# DNMT1 confirm = DNMT1 inhibition confirmation, single concentration | AID 602385 | shares compounds with DNMT1 block | hit rate 8% among 2,300 | inhibition, % at 10 µM | DNMT1 molecular beacon HinP1I cleavage, fluorescence;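 active = average inhibition of at least 30% in the single-concentration confirmation test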
# DNMT1 interf = beacon fluorescence artifact counter-screen; shares compounds with DNMT1 block; DNMT1 molecular beacon spectral interference counterscreen, fluorescence 485/520; activation (fluorescence interference), % at 10 µM; hit rate 1% among 2,300; AID 602387;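 active = activation of at least 30% at 10 µM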;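 note: DNMT1 catalytic domain with a HinP1I cleavage step and a FAM/dabcyl DNA beacon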
# An asterisk follows results filed as active; . = no result given.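 Rule for the calls, unless noted: active = inhibition of at least 30% at 20 µM; inactive = the rest.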
SMILES,STEP inh,SUMO1 PPI mod,LMPTP inh,DNMT1 block,Scp-1 inhibitor,Scp1 confirm,Scp-1 MG ctr,Scp1 DSF,DNMT1 confirm,DNMT1 interf,others
Cc1ccc(Cl)cc1NC(=O)CCS(=O)(=O)c1cccc2nonc12,-2,-16,0,-1,4,.,.,.,.,.,
C=CCSc1nnc(NC(=O)CSc2nc3ccccc3[nH]2)s1,5,6,1,21,23,.,.,.,.,.,
Cc1cc(NC(=O)CSc2nnc(COc3ccccc3)n2Cc2ccco2)no1,-1,-4,-3,7,-4,.,.,.,.,.,
Cc1cccc(C(=O)NNC(=O)c2ccc(-c3ccccc3)cc2)c1,11,5,43,41,70*,73*,-16,-9,.,.,
CC(=O)N1CCC(N(CCN2CCOCC2)C(=S)Nc2ccc(C)cc2C)CC1,6,5,1,4,-2,.,.,.,.,.,
COc1ccc(NC(=O)NNC(=O)c2ccc(-c3ccccc3)cc2)c(OC)c1,5,2,4,2,2,.,.,.,.,.,
CN(C)CCCNc1nc(-c2ccccc2)nc2ccccc12,1,-23,28,-6,-4,.,.,.,.,.,
COC(=O)c1c(NC(=O)COC(=O)c2ccc(NC(=O)CC#N)cc2)sc2c1CCCCC2,10,71*,74*,103*,76*,71*,-10,14*,27,-3,DNMT1 interf DR=>99
N#Cc1cccc(NC(=O)Cn2cnc(S(=O)(=O)N3CCCC3)c2)c1,-3,1,-2,-1,-5,.,.,.,.,.,
O=C(Nc1ccc(F)cc1)C(CCc1ccccc1)N1CCN(C(=O)c2ccco2)CC1 (stereo unspecified),.,1,0,.,.,.,.,.,.,.,
CCN(CC)c1ccc(/C=N/NC(=O)c2ccc([N+](=O)[O-])cc2)cc1,1,-11,1,12,-1,.,.,.,.,.,
Cc1ccc(S(=O)(=O)N2CC(O)CC2C(=O)O)cc1 (stereo unspecified),-3,4,-1,-2,-9,.,.,.,.,.,
Cc1ccc(C(=O)OCC(=O)c2ccc(CC(=O)N3CCOCC3)s2)c(C)c1,6,-3,10,55*,72*,78*,-5,6.7*,9,2,
O=C(OCCOc1ccccc1F)c1cccc(S(=O)(=O)N2CCOCC2)c1,-2,0,0,3,-1,.,.,.,.,.,
O=C(COC(=O)c1cc2c(s1)CCC2)Nc1ccc(F)cc1,4,-2,12,66*,68*,74*,-9,3,26,-2,DNMT1 interf DR=>99
CN(C)C(CNC(=O)c1cc(-c2ccco2)nc2ccccc12)c1ccccc1 (stereo unspecified),5,-8,34,86*,70*,55*,-12,13*,46*,-2,DNMT1 interf DR=>99
O=C(O)c1ccc(Cl)c(NC(=O)C2CCN(S(=O)(=O)c3cccs3)CC2)c1,-1,-34,5,5,.,.,.,.,.,.,
CCc1nnc(NC(=O)c2cc(-c3ccco3)nc3ccccc23)s1,10,51*,45,92*,65*,45*,-15,8.5*,23,-1,
Cc1ccc2nc(/C(C#N)=C\c3ccc(Oc4ccc(C(F)(F)F)cc4[N+](=O)[O-])cc3)[nH]c2c1,12,-5,13,81*,97*,87*,2,5.6*,1,-2,
C=CCn1c(SCC(=O)N2CCOCC2)nc2scc(-c3ccco3)c2c1=O,22,21,9,77*,73*,26,-8,.,3,0,
COc1ccc(C(CC(=O)N2CCCCC2)c2c(OC)cc(OC)c3c(-c4ccccc4)cc(=O)oc23)cc1 (stereo unspecified),3,4,15,102*,79*,65*,-12,-13,3,-2,
COC(=O)[C@]12CCCCC=C1N(Cc1ccccc1)C(=O)[C@H](CC(=O)N1CCCC1)C2,.,-4,-2,.,.,.,.,.,.,.,
O=C(COC(=O)c1ccccc1Nc1cccc(C(F)(F)F)c1)NCc1ccco1,18,6,20,91*,77*,53*,-23,5.3*,6,4,
Cc1ccc(S(=O)(=O)N2CCCCC2)cc1NC(=O)C1COc2ccccc2O1 (stereo unspecified),3,4,1,0,.,.,.,.,.,.,
Cn1nc(C(=O)OCC(=O)Nc2ccc(SC(F)F)cc2)c2ccccc2c1=O,1,-11,2,-1,-13,.,.,.,.,.,
SMILES,STEP inh,SUMO1 PPI mod,LMPTP inh,DNMT1 block,Scp-1 inhibitor,Scp1 confirm,Scp-1 MG ctr,Scp1 DSF,DNMT1 confirm,DNMT1 interf,others
O=C(CCS(=O)(=O)c1ccc(Br)cc1)NC1CCCC1,0,-2,0,56*,75*,62*,-9,-23,3,3,
CSc1ccccc1NC(=O)COC(=O)c1ccc(-n2nc(C)cc2C)cc1,1,2,0,1,-3,.,.,.,.,.,
Cc1ccc(NC(=O)c2cc(-c3ccco3)nc3ccccc23)cc1S(=O)(=O)N1CCOCC1,0,1,13,68*,65*,36*,-4,7.1*,10,3,
COc1cc(/C=C2\C(=O)NN(c3ccccc3)C2=O)cc([N+](=O)[O-])c1O,7,-5,5,29,13,.,.,.,.,.,
COc1ccc2c(c1)C(=NNC(=O)c1ccccn1)c1cc(OC)ccc1-2,31,10,29,88*,81*,62*,-13,0,2,-3,
Cc1ccc(NC(=O)CSc2ccc(-c3ccco3)nn2)cc1,-2,-5,-1,-4,-7,.,.,.,.,.,
O=C(Nc1ccc(S(=O)(=O)Nc2nccs2)cc1)c1ccc(=O)[nH]c1,-2,32,6,-1,70*,60*,-12,8.9*,.,.,
CCCN=C1N(CC)C[C@@H]2[C@@H]3C(=O)N(C)C(=O)[C@@H]3[C@](CC)(C(=O)OC)N12,-2,1,-3,5,9,.,.,.,.,.,
Cc1ccc(C)c(NC(=O)CN(C)C(=O)c2cccc(-n3cccc3)c2)c1,4,15,8,94*,79*,58*,-21,-8,9,2,
O=C(Nc1ccn(CCCNCc2cccc3ccccc23)c(=O)n1)OCc1ccccc1,1,-5,1,-4,.,.,.,.,.,.,
COc1cc(/C=N/NC(=O)CC2C(=O)NN=C2C)ccc1O (stereo unspecified),0,-2,-3,-4,-16,-19,-18,.,.,.,

# Screens from PubChem.
